Mdm2-MdmX inh = human Mdm2/MdmX binding inhibition | SaOS-2 split-luciferase Mdm2/MdmX complementation, luminescence | inhibition, % at 8 µM | 330,000 compounds, 3% hits | AID 485346;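 active = inhibition of at least 50% at 8 µM in the primary screen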
aSyn 5UTR inh = 5' untranslated region of α-synuclein, MLPCN primary screen. alpha-synuclein 5'UTR reporter, inhibitor activity. inhibition, % (tested at 7.5 µM). 300,000 compounds, 0.82% hits. AID 1813; in the data active = inhibition above about 60%;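 also: H4 neuroglioblastoma cells stably carrying SNCA 5'UTR luciferase fusion; 0% = DMSO wells and 100% = positive control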
697 NFkB inh = lowers PMA/ionomycin-induced NF-kB signal in 697 B cells; inhibition, % at 4 µM; 697 B-cell NF-kB luciferase reporter, 16 h; 330,000 compounds, 0.33% hits; in the data active = inhibition above about 35%
IMP-1 inh = blocks Pseudomonas aeruginosa IMP-1 metallo-beta-lactamase; purified IMP-1, nitrocefin hydrolysis, epi-absorbance fluorescence; inhibition, % at 5.6 µM; 290,000 compounds, 0.45% hits;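 active = inhibition above the mean plus 3 SD of all compounds in the same screening run, cut at about 4.5% in these data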;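 also: 0% = IMP-1 with DMSO and 100% = DMSO wells lacking enzyme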
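system = purified recombinant IMP-1 beta-lactamase | amount = 0.2 nM IMP-1, as dispensed | medium = HEPES buffer pH 7.1 with ZnSO4 and Brij 35 | times = 25 °C, 15 min preincubation, 25 min reaction | detection = plate fluorescence quenching by hydrolysis product, ex 480/em 530 nm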
VIM-2 inhibitor = inhibitors of Pseudomonas aeruginosa VIM-2 metallo-beta-lactamase; 290,000 compounds, 0.89% hits; inhibition, % at 5.6 µM; purified VIM-2, nitrocefin hydrolysis, epi-absorbance fluorescence; AID 1527;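 active = inhibition above the mean of all tested compounds plus 3 SD, cutoff set per screening run, cut at about 7.5% in these data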;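 also: red hydrolysis product quenches plate fluorescence so inhibitors raise well fluorescence; 0% = enzyme with DMSO and 100% = DMSO without enzyme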
Jurkat NFkB inh = inhibitors of the PMA/ionomycin-induced NF-kB reporter in Jurkat cells. PMA/ionomycin-induced NF-kB luciferase reporter, luminescence. inhibition, % at 4 µM. 330,000 compounds, 0.53% hits. AID 435003; in the data active = inhibition above about 50%
Numbers without * were called inactive; . = no result shown. Shown are actives, neighbours in structure and some others; about 4.7% of the full set was active somewhere.

SMILES	Mdm2-MdmX inh	aSyn 5UTR inh	697 NFkB inh	IMP-1 inh	VIM-2 inhibitor	Jurkat NFkB inh
COc1ccccc1NS(=O)(=O)c1cccc(NC(=O)Nc2ccccc2)c1	25	4	11	-1	1	-2
CC1CCN(C(=O)C(C)NCc2ccc(F)cc2)CC1 (stereo unspecified)	-8	-19	9	-3	-2	10
NNC(=O)c1cn2ccccc2n1	21	-30	7	-4	-10	-3
COc1cc(NS(=O)(=O)c2cn(C)cn2)cc(OC)c1	5	-1	-13	-1	0	-5
Cc1cc(NC(=O)c2ccc3c(c2)OCO3)no1	-79	-60	-51	4.7*	1	-63
O=S1(=O)NC(C2CC2c2ccccc2)CCO1 (stereo unspecified)	10	9	16	-6	-2	16
Cc1cc(C(=O)Nn2cnc3ccccc3c2=O)ccc1[N+](=O)[O-]	10	0	14	0	-1	-8
Cc1ccccc1-c1nnc(-c2ccccc2)o1	-103	-138	-114	-3	0	-77
Cc1ccc(C(=O)NCCNC(=O)COc2ccc(Cl)cc2)cn1	-8	-14	16	-4	-2	4
O=c1c(N2CCOCC2)nsn1Cc1ccccc1	7	-2	-1	6.0*	-3	-1
COC(=O)C(Cc1c[nH]c2ccccc12)NC(=O)C(=O)c1c[nH]c2ccccc12 (stereo unspecified)	35	17	5	-2	-3	2
COc1ccc(C(=O)Nn2c(SCC(=O)NCc3ccccc3)nc3ccccc3c2=O)cc1	38	77*	-126	-2	-3	-117
COc1cccc(OC)c1OC(=O)/C=C/c1ccc(C)o1	21	13	4	-2	-2	13
COC(=O)c1ccccc1NC(=S)NC(=O)c1ccccc1	13	-4	32	4.7*	-1	-11
O=C1c2cccc3cccc(c23)C(=O)N1c1ccc(O)cc1	32	19	18	-3	8.4*	15
O=C(O)[C@H](Cc1ccccc1)N1C(=O)c2c(Cl)c(Cl)c(Cl)c(Cl)c2C1=O	11	-55	4	-1	8.5*	8
CCc1ccc(NC(=O)c2ccc(NC3=NC4CS(=O)(=O)CC4S3)cc2)cc1 (stereo unspecified)	21	9	-4	-2	-4	-16
Cc1ccc(S(=O)(=O)N2CCC(C(=O)NCc3ccncc3)CC2)cc1	19	-9	12	-1	-2	4
O=C(NC1CC2CCC(C1)N2C(=O)NCc1ccccc1)NC12CC3CC(CC(C3)C1)C2 (stereo unspecified)	19	15	1	-3	-2	5
Nc1ccc(OC(=O)Nc2ccc(O)cc2)cc1	0	91*	15	-3	-2	10
CCN(CC)c1ccc(NC(=O)CCCCC(=O)Nc2ccc(N(CC)CC)cc2)cc1	12	63*	11	.	.	5
O=c1[nH]c(=O)n([C@H]2C[C@H](O)[C@@H](CO)O2)cc1Br	-33	.	-70	.	.	-1
CN(Cc1c(F)cccc1Cl)C(=O)c1ccc(NC(=O)CC2SC(N3CCCCC3)=NC2=O)cc1 (stereo unspecified)	22	.	6	.	.	11
CCOC(=O)Cc1nnc(NC(=O)C(CC)Sc2nnc3c4ccccc4n(C)c3n2)s1 (stereo unspecified)	-2	-17	4	-1	9.3*	4
CCc1cc(CNC(=O)c2ccc(OC3CCN(CCc4ccccc4)CC3)cc2)on1	31	6	4	13*	-2	12
SMILES	Mdm2-MdmX inh	aSyn 5UTR inh	697 NFkB inh	IMP-1 inh	VIM-2 inhibitor	Jurkat NFkB inh
CC(=O)Oc1ccc(C(=O)NCc2ccc3c(c2)OCO3)cc1	26	8	-9	-3	-1	9
Cc1ccc(/C=C2\SC(=S)N(CCCC(=O)Nc3ccccc3C(=O)O)C2=O)cc1	-32	68*	32	-2	1	14
CC(C)C[C@H]1CN=C(Nc2ccccc2)N1CCCC1CCCC1	39	-31	-1	-1	0	22
Cn1c2ccc(Br)cc2c2nnc(SCC(=O)O)nc21	21	62*	-16	2	9.8*	-18
CCn1c(SCC(=O)O)nnc1-c1cc2c(C)nn(-c3ccccc3)c2s1	-2	-19	13	-3	10*	13
CCOC(=O)CNC(=O)Cc1ccc(OC)cc1	13	-26	2	-2	-3	-5
O=C(Nc1cccc(S(=O)(=O)N2CCCCC2)c1)C1COc2ccccc2O1 (stereo unspecified)	11	.	10	.	.	-3
COc1ccc(-n2ccnc(SCC(=O)NC3CCCC3)c2=O)cc1	-22	-26	-32	4.6*	3	-8
CN(C)c1ccc(CCc2ccc(N)cc2)cc1	8	84*	22	.	.	-19
COc1ccc(S(=O)(=O)Nc2ccc(F)c(F)c2)cc1Cl	1	9	-5	4.6*	0	-12
[O-]/C(=C(\C(=S)NCc1ccco1)[n+]1ccccc1)c1ccccc1Br	-12	-10	1	4.8*	0	-3
O=C(c1cnn2c(C(F)(F)F)cc(-c3cccs3)nc12)N1CCN(Cc2ccccc2)CC1	28	32	3	-3	4	4
COc1ccc(-n2nnnc2SCC(=O)c2cccc(OC)c2)cc1	49	5	-8	-2	-2	-7
CC(C)(C)OC(=O)C[C@@H]1C/C=C\C[C@@H](CC(=O)NCCO)C(=O)N2CCC[C@H]2COC1=O	7	.	16	.	.	4
C=CCOCCN1C(=O)C2C(c3ccccc3)C=CC(c3ccccc3)C2C1=O (stereo unspecified)	11	-6	-2	15*	0	14
CC(O)c1cccc(NC2=CC(=O)CC(C)(C)C2)c1 (stereo unspecified)	-26	21	15	-4	-1	13
O=C(N/N=C/c1cc2c3c(c1O)CCCN3CCC2)c1ccccc1O	.	104*	.	-1	-1	.
O=C(c1ccccc1)N1C(=O)C(c2ccccc2)Oc2ccccc21 (stereo unspecified)	-12	82*	0	-2	-2	-8
NC(CS(=O)O)C(=O)O (stereo unspecified)	0	8	11	.	.	6
CC(=O)Nc1ccc(S(=O)(=O)N(C)c2ccc(OCC(=O)OCC(=O)Nc3ccc(OC(F)F)cc3)cc2)cc1	-10	0	12	-3	-3	0
CC1(C)Cc2c(c(N3CCCCC3)[nH]c(=S)c2C#N)CS1	.	-15	.	8.2*	-5	.
COC(CNS(=O)(=O)c1cc2c3c(c1)CCN3C(=O)CC2)OC	24	8	6	-2	-2	13
COc1ccc(-c2noc(N3CCC(C(=O)Nc4ccc(F)cc4)CC3)n2)cc1	-14	-9	31	0	0	18
CCc1nc(NCc2cccnc2)c2oc3ccccc3c2n1	10	8	-20	-3	11*	12
CCSc1nnc(NC(=O)CCNS(=O)(=O)c2ccccc2F)s1	-24	-11	9	-1	-1	0
COc1ccc(CCN(C)C(=O)Cc2ccc(-c3ccccc3)cc2)cc1OC	14	-2	-40	8.5*	-2	17
CC(C)C(C(=O)O)N1C(=O)/C(=C/C=C/c2ccco2)SC1=S (stereo unspecified)	21	-9	-1	5.8*	-1	18

Screens deposited in PubChem BioAssay by several laboratories.
